Measured values from ChEMBL document CHEMBL4689842, “EUbOPEN Chemogenomics Library wave 1” (2021).

System: U2OS
Assay: Multiplex assay against U2OS
Assay type: toxicity, cell-based
Conditions: human
Outline: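 Compound was added to live cells that had been stained at seeding with Hoechst33342, BioTracker Green Microtubule Cytoskeleton Dye, MitoTracker Red and Annexin V Alexa Fluor 680, and imaging followed on a CQ1 microscope at 37°C and 5% CO2. CellPathfinder machine-learning gating divided cells into Hoechst high-intensity objects or normal cells, normal cells into healthy, pyknosed or fragmented nuclei, and pyknosed cells into mitotic or apoptotic. Tubulin, mitochondrial-mass and membrane-permeability phenotypes are per cents of healthy-nucleus cells.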

[1] = 12 h, 1 µM, compound concentration 1 uM, replicate 1
[2] = 12 h, 1 µM, compound concentration 1 uM, replicate 2
[3] = 12 h, 10 µM, compound concentration 10 uM, replicate 1
[4] = 12 h, 10 µM, compound concentration 10 uM, replicate 2
[5] = 24 h, 1 µM, compound concentration 1 uM, replicate 1
[6] = 24 h, 1 µM, compound concentration 1 uM, replicate 2
[7] = 24 h, 10 µM, compound concentration 10 uM, replicate 1
[8] = 24 h, 10 µM, compound concentration 10 uM, replicate 2
[9] = 48 h, 1 µM, compound concentration 1 uM, replicate 1
[10] = 48 h, 1 µM, compound concentration 1 uM, replicate 2
[11] = 48 h, 10 µM, compound concentration 10 uM, replicate 1
[12] = 48 h, 10 µM, compound concentration 10 uM, replicate 2

Cl.O=C(O)c1cc(-c2ccc(C3CCNCC3)cc2)c2ccc(-c3ccc(C(F)(F)F)cc3)cc2c1
Population Apoptotic (%) [1]: 25%
Population Fragmented Nuclei (%) [1]: 16%
Population Healthy Nuclei (%) [1]: 67%
Population Hoechst High Intensity Objects (%) [1]: 7%
Population Membrane Permeable-Phenotype (%) [1]: 8%
Population Mitochondria Different-Phenotype (%) [1]: 9%
Population Mitotic Cells (%) [1]: 74%
Population Normal (%) [1]: 92%
Population Pyknosed Nuclei (%) [1]: 16%
Population Tubulin-Different-Phenotype (%) [1]: 15%
Total Cell Count [1]: 201
Population Apoptotic (%) [2]: 50%
Population Fragmented Nuclei (%) [2]: 11%
Population Healthy Nuclei (%) [2]: 83%
Population Hoechst High Intensity Objects (%) [2]: 5%
Population Membrane Permeable-Phenotype (%) [2]: 3%
Population Mitochondria Different-Phenotype (%) [2]: 16%
Population Mitotic Cells (%) [2]: 50%
Population Normal (%) [2]: 94%
Population Pyknosed Nuclei (%) [2]: 5%
Population Tubulin-Different-Phenotype (%) [2]: 36%
Total Cell Count [2]: 60
Population Apoptotic (%) [3]: 41%
Population Healthy Nuclei (%) [3]: 74%
Population Hoechst High Intensity Objects (%) [3]: 2%
Population Membrane Permeable-Phenotype (%) [3]: 5%
Population Mitochondria Different-Phenotype (%) [3]: 17%
Population Mitotic Cells (%) [3]: 58%
Population Normal (%) [3]: 97%
Population Pyknosed Nuclei (%) [3]: 11%
Population Tubulin-Different-Phenotype (%) [3]: 14%
Total Cell Count [3]: 181
Population Apoptotic (%) [4]: 60%
Population Fragmented Nuclei (%) [4]: 14%
Population Healthy Nuclei (%) [4]: 64%
Population Hoechst High Intensity Objects (%) [4]: 14%
Population Membrane Permeable-Phenotype (%) [4]: 10%
Population Mitochondria Different-Phenotype (%) [4]: 13%
Population Mitotic Cells (%) [4]: 40%
Population Normal (%) [4]: 85%
Population Pyknosed Nuclei (%) [4]: 21%
Population Tubulin-Different-Phenotype (%) [4]: 23%
Total Cell Count [4]: 38
Population Apoptotic (%) [5]: 35%
Population Healthy Nuclei (%) [5]: 81%
Population Hoechst High Intensity Objects (%) [5]: 7%
Population Membrane Permeable-Phenotype (%) [5]: 3%
Population Mitotic Cells (%) [5]: 64%
Population Normal (%) [5]: 92%
Population Pyknosed Nuclei (%) [5]: 6%
Population Tubulin-Different-Phenotype (%) [5]: 12%
Total Cell Count [5]: 249
Population Apoptotic (%) [6]: 20%
Population Fragmented Nuclei (%) [6]: 11%
Population Healthy Nuclei (%) [6]: 79%
Population Hoechst High Intensity Objects (%) [6]: 3%
Population Membrane Permeable-Phenotype (%) [6]: 4%
Population Mitochondria Different-Phenotype (%) [6]: 9%
Population Mitotic Cells (%) [6]: 80%
Population Normal (%) [6]: 96%
Population Pyknosed Nuclei (%) [6]: 9%
Population Tubulin-Different-Phenotype (%) [6]: 30%
Total Cell Count [6]: 62
Population Apoptotic (%) [7]: 41%
Population Fragmented Nuclei (%) [7]: 13%
Population Healthy Nuclei (%) [7]: 72%
Population Hoechst High Intensity Objects (%) [7]: 4%
Population Membrane Permeable-Phenotype (%) [7]: 4%
Population Mitochondria Different-Phenotype (%) [7]: 12%
Population Mitotic Cells (%) [7]: 58%
Population Normal (%) [7]: 95%
Population Pyknosed Nuclei (%) [7]: 13%
Population Tubulin-Different-Phenotype (%) [7]: 13%
Total Cell Count [7]: 227
Population Apoptotic (%) [8]: 61%
Population Fragmented Nuclei (%) [8]: 17%
Population Healthy Nuclei (%) [8]: 61%
Population Hoechst High Intensity Objects (%) [8]: 8%
Population Membrane Permeable-Phenotype (%) [8]: 7%
Population Mitochondria Different-Phenotype (%) [8]: 5%
Population Mitotic Cells (%) [8]: 38%
Population Normal (%) [8]: 91%
Population Pyknosed Nuclei (%) [8]: 20%
Population Tubulin-Different-Phenotype (%) [8]: 16%
Total Cell Count [8]: 56
Population Apoptotic (%) [9]: 17%
Population Fragmented Nuclei (%) [9]: 9%
Population Healthy Nuclei (%) [9]: 81%
Population Hoechst High Intensity Objects (%) [9]: 3%
Population Membrane Permeable-Phenotype (%) [9]: 1%
Population Mitochondria Different-Phenotype (%) [9]: 17%
Population Mitotic Cells (%) [9]: 82%
Population Normal (%) [9]: 96%
Population Pyknosed Nuclei (%) [9]: 9%
Population Tubulin-Different-Phenotype (%) [9]: 12%
Total Cell Count [9]: 359
Population Apoptotic (%) [10]: 33%
Population Fragmented Nuclei (%) [10]: 6%
Population Healthy Nuclei (%) [10]: 89%
Population Hoechst High Intensity Objects (%) [10]: 2%
Population Membrane Permeable-Phenotype (%) [10]: 4%
Population Mitochondria Different-Phenotype (%) [10]: 11%
Population Mitotic Cells (%) [10]: 66%
Population Normal (%) [10]: 97%
Population Pyknosed Nuclei (%) [10]: 3%
Population Tubulin-Different-Phenotype (%) [10]: 32%
Total Cell Count [10]: 95
Population Apoptotic (%) [11]: 45%
Population Fragmented Nuclei (%) [11]: 12%
Population Healthy Nuclei (%) [11]: 65%
Population Hoechst High Intensity Objects (%) [11]: 5%
Population Membrane Permeable-Phenotype (%) [11]: 5%
Population Mitochondria Different-Phenotype (%) [11]: 7%
Population Mitotic Cells (%) [11]: 54%
Population Normal (%) [11]: 94%
Population Pyknosed Nuclei (%) [11]: 21%
Population Tubulin-Different-Phenotype (%) [11]: 14%
Total Cell Count [11]: 332
Population Apoptotic (%) [12]: 75%
Population Fragmented Nuclei (%) [12]: 17%
Population Healthy Nuclei (%) [12]: 66%
Population Hoechst High Intensity Objects (%) [12]: 10%
Population Membrane Permeable-Phenotype (%) [12]: 13%
Population Mitochondria Different-Phenotype (%) [12]: 13%
Population Mitotic Cells (%) [12]: 25%
Population Normal (%) [12]: 89%
Population Pyknosed Nuclei (%) [12]: 16%
Population Tubulin-Different-Phenotype (%) [12]: 21%
Total Cell Count [12]: 80
